{
  "source": "ChEMBL document CHEMBL1121810",
  "about": "“Antihypertensive activity of 6-arylpyrido[2,3-d]pyrimidin-7-amine derivatives” (1981)",
  "assay_type_in_all_cases": "functional",
  "key": {"Rattus norvegicus [1]": {"tested_on": "Rattus norvegicus", "assay": "Maximum percent decrease in heart rate of spontaneously hypertensive rats, 24 hours after peroral administration of 50 mg/kg of compound", "details": "route oral", "how_it_was_run": "(§1)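 Heart rate was derived from the pulsatile arterial pressure signal in conscious catheterized male SHR (22-24 weeks, 250-350 g), with continuous monitoring sampled 3 min per 30 min. Drug was given by gavage as a 4% gum acacia suspension at 2 mL/kg, dose as free base, to groups of 3-4 rats with mean pressure >150 mmHg. Individual 30-min means were compared with pretreatment values.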"}, "Rattus norvegicus [2]": {"tested_on": "Rattus norvegicus", "assay": "(§2) Max effect on heart rate of spontaneously hypertensive rats, 3-5 hr after peroral administration of 3 mg/kg of compound", "details": "route oral", "how_it_was_run": "as §1"}, "Rattus norvegicus [3]": {"tested_on": "Rattus norvegicus", "assay": "Effect on heart rate of spontaneously hypertensive rats, 10 hr after peroral administration at 50 mg/kg", "details": "route oral", "how_it_was_run": "as §1"}, "Rattus norvegicus [4]": {"tested_on": "Rattus norvegicus", "assay": "Effect on heart rate of spontaneously hypertensive rats, 24 hr after peroral administration at 50 mg/kg", "details": "route oral", "how_it_was_run": "as §1"}, "Rattus norvegicus [5]": {"tested_on": "Rattus norvegicus", "assay": "Effect on heart rate of spontaneously hypertensive rats, 2 hr after peroral administration at 50 mg/kg", "details": "route oral", "how_it_was_run": "as §1"}, "Rattus norvegicus [6]": {"tested_on": "Rattus norvegicus", "assay": "Max effect on heart rate of spontaneously hypertensive rats, 3-5 hr after peroral administration of 10 mg/kg of compound", "details": "route oral", "how_it_was_run": "as §1"}, "Rattus norvegicus [7]": {"tested_on": "Rattus norvegicus", "assay": "Max effect on heart rate of spontaneously hypertensive rats, 3-5 hr after peroral administration of 10 mg/kg of compound; significant decrease observed on 2nd and 3rd days", "details": "route oral", "how_it_was_run": "as §1"}, "Rattus norvegicus [8]": {"tested_on": "Rattus norvegicus", "assay": "as §2", "details": "route oral", "how_it_was_run": "as §1", "remark": "listed apart in the source"}, "Rattus norvegicus [9]": {"tested_on": "Rattus norvegicus", "assay": "Max effect on heart rate of spontaneously hypertensive rats, 3-5 hr after peroral administration of 3 mg/kg of compound; significant decrease observed on 2nd and 3rd days", "details": "route oral", "how_it_was_run": "as §1"}, "Rattus norvegicus [10]": {"tested_on": "Rattus norvegicus", "assay": "Maximum percent decrease in heart rate of spontaneously hypertensive rats, 4 hours after peroral administration of 50 mg/kg of compound", "details": "route oral", "how_it_was_run": "as §1"}, "Rattus norvegicus [11]": {"tested_on": "Rattus norvegicus", "assay": "Maximum percent decrease in heart rate of spontaneously hypertensive rats, 4 hr after peroral administration of 50 mg/kg of compound", "details": "route oral", "how_it_was_run": "as §1"}, "Rattus norvegicus [12]": {"tested_on": "Rattus norvegicus", "assay": "Maximum percent decrease in heart rate of spontaneously hypertensive rats, 10 hours after peroral administration of 50 mg/kg of compound", "details": "route oral", "how_it_was_run": "as §1"}, "Rattus norvegicus [13]": {"tested_on": "Rattus norvegicus", "assay": "Effect on heart rate of spontaneously hypertensive rats, 10 hr after peroral administration of 10 mg/kg of compound", "details": "route oral", "how_it_was_run": "as §1"}, "Rattus norvegicus [14]": {"tested_on": "Rattus norvegicus", "assay": "Effect on heart rate of spontaneously hypertensive rats, 10 hr after peroral administration of 3 mg/kg of compound", "details": "route oral", "how_it_was_run": "as §1"}, "Rattus norvegicus [15]": {"tested_on": "Rattus norvegicus", "assay": "Effect on heart rate of spontaneously hypertensive rats, 24 hr after peroral administration of 10 mg/kg of compound", "details": "route oral", "how_it_was_run": "as §1"}, "Rattus norvegicus [16]": {"tested_on": "Rattus norvegicus", "assay": "Effect on heart rate of spontaneously hypertensive rats, 24 hr after peroral administration of 3 mg/kg of compound", "details": "route oral", "how_it_was_run": "as §1"}, "Rattus norvegicus [17]": {"tested_on": "Rattus norvegicus", "assay": "Effect on heart rate of spontaneously hypertensive rats, 2 hr after peroral administration of 10 mg/kg of compound", "details": "route oral", "how_it_was_run": "as §1"}, "Rattus norvegicus [18]": {"tested_on": "Rattus norvegicus", "assay": "Effect on heart rate of spontaneously hypertensive rats, 2 hr after peroral administration of 3 mg/kg of compound", "details": "route oral", "how_it_was_run": "as §1"}, "Rattus norvegicus [19]": {"organism": "Rattus norvegicus", "assay": "Dose required to lower blood pressure by 30mmHg, 5-h post treatment", "how_it_was_run": "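Conscious male SHR (22-24 weeks, 250-350 g) with indwelling catheters for continuous blood pressure and heart rate monitoring; only rats with mean pressure >150 mmHg and pulse pressure >25 mmHg were used. Oral gavage of a suspension in 4% gum acacia (2 mL/kg), doses as free base, groups of 3-4. Mean pressure was sampled 3 min per 30 min and compared with pretreatment; the value is the dose lowering pressure by 30 mmHg at 5 h.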"}, "Rattus norvegicus [20]": {"tested_on": "Rattus norvegicus", "assay": "Maximum percent decrease in heart rate of spontaneously hypertensive rats, 6 hours after peroral administration of 50 mg/kg of compound", "details": "route oral", "how_it_was_run": "(§3)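 Conscious male SHR (Kyoto-Wistar origin, 22-24 weeks, 250-350 g; mean BP >150 mmHg, pulse pressure >25 mmHg) with indwelling catheters, ~0.8 mL heparinized saline/day. Dosed by gavage as a 4% gum acacia suspension, 2 mL/kg, free-base doses, 3-4 rats per group. Heart rate was derived from the pulsatile pressure signal, sampled 3 min every 30 min, and 30-min means were compared with pretreatment values.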"}, "Rattus norvegicus [21]": {"tested_on": "Rattus norvegicus", "assay": "Effect on heart rate of spontaneously hypertensive rats, 18 hr after peroral administration of 10 mg/kg of compound", "details": "route oral", "how_it_was_run": "as §1"}, "Rattus norvegicus [22]": {"tested_on": "Rattus norvegicus", "assay": "Maximum percent decrease in heart rate of spontaneously hypertensive rats, 8 hr after peroral administration of 50 mg/kg of compound", "details": "route oral", "how_it_was_run": "as §3"}, "Rattus norvegicus [23]": {"tested_on": "Rattus norvegicus", "assay": "Effect on heart rate of spontaneously hypertensive rats, 24 hours after peroral administration of 50 mg/kg of compound", "details": "route oral", "how_it_was_run": "as §1"}, "Rattus norvegicus [24]": {"tested_on": "Rattus norvegicus", "assay": "Effect on heart rate of spontaneously hypertensive rats,24hours after peroral administration of 10 mg/kg of compound", "details": "route oral", "how_it_was_run": "as §1"}},
  "data": [
    {"molecule": "Nc1nc2ncncc2cc1-c1c(Cl)cccc1Cl", "values": [
      {"measurement": "Decrease", "setting": "Rattus norvegicus [1]", "result": 22, "unit": "%"},
      {"measurement": "Activity rating", "setting": "Rattus norvegicus [2]", "result": 0},
      {"measurement": "Activity rating", "setting": "Rattus norvegicus [3]", "result": 0},
      {"measurement": "Activity rating", "setting": "Rattus norvegicus [4]", "result": 2},
      {"measurement": "Activity rating", "setting": "Rattus norvegicus [5]", "result": 0},
      {"measurement": "Activity rating", "setting": "Rattus norvegicus [6]", "result": 0},
      {"measurement": "Activity rating", "setting": "Rattus norvegicus [7]", "result": 0},
      {"measurement": "Activity rating", "setting": "Rattus norvegicus [8]", "result": 0},
      {"measurement": "Activity rating", "setting": "Rattus norvegicus [9]", "result": 0}
    ]},
    {"molecule": "Cc1ncc2cc(-c3ccccc3C)c(N)nc2n1", "values": [
      {"measurement": "Decrease", "setting": "Rattus norvegicus [10]", "result": 22, "unit": "%"},
      {"measurement": "Activity rating", "setting": "Rattus norvegicus [3]", "result": 1},
      {"measurement": "Activity rating", "setting": "Rattus norvegicus [4]", "result": 1},
      {"measurement": "Activity rating", "setting": "Rattus norvegicus [5]", "result": 1}
    ]},
    {"molecule": "Cc1ncc2cc(-c3ccccc3Br)c(N)nc2n1", "values": [
      {"measurement": "Decrease", "setting": "Rattus norvegicus [11]", "result": 19, "unit": "%"},
      {"measurement": "Activity rating", "setting": "Rattus norvegicus [3]", "result": 1},
      {"measurement": "Activity rating", "setting": "Rattus norvegicus [4]", "result": 0},
      {"measurement": "Activity rating", "setting": "Rattus norvegicus [5]", "result": 1},
      {"measurement": "Activity rating", "setting": "Rattus norvegicus [6]", "result": 0}
    ]},
    {"molecule": "Cc1ncc2cc(-c3c(Cl)cccc3Cl)c(N)nc2n1", "values": [
      {"measurement": "Decrease", "setting": "Rattus norvegicus [12]", "result": 32, "unit": "%"},
      {"measurement": "Activity rating", "setting": "Rattus norvegicus [13]", "result": 1},
      {"measurement": "Activity rating", "setting": "Rattus norvegicus [14]", "result": 1},
      {"measurement": "Activity rating", "setting": "Rattus norvegicus [3]", "result": 3},
      {"measurement": "Activity rating", "setting": "Rattus norvegicus [15]", "result": 1},
      {"measurement": "Activity rating", "setting": "Rattus norvegicus [16]", "result": 1},
      {"measurement": "Activity rating", "setting": "Rattus norvegicus [4]", "result": 3},
      {"measurement": "Activity rating", "setting": "Rattus norvegicus [17]", "result": 1},
      {"measurement": "Activity rating", "setting": "Rattus norvegicus [18]", "result": 1},
      {"measurement": "Activity rating", "setting": "Rattus norvegicus [5]", "result": 1},
      {"measurement": "ED30", "setting": "Rattus norvegicus [19]", "result": 17, "unit": "mg/kg"},
      {"measurement": "LD50", "setting": "Rattus norvegicus [19]", "result": "> 7000", "unit": "mg/kg"}
    ]},
    {"molecule": "Cc1ncc2cc(-c3c(Br)cccc3Br)c(N)nc2n1", "values": [
      {"measurement": "Decrease", "setting": "Rattus norvegicus [20]", "result": 28, "unit": "%"},
      {"measurement": "Activity rating", "setting": "Rattus norvegicus [13]", "result": 2},
      {"measurement": "Activity rating", "setting": "Rattus norvegicus [3]", "result": 2},
      {"measurement": "Activity rating", "setting": "Rattus norvegicus [21]", "result": 1},
      {"measurement": "Activity rating", "setting": "Rattus norvegicus [4]", "result": 2},
      {"measurement": "Activity rating", "setting": "Rattus norvegicus [17]", "result": 1},
      {"measurement": "Activity rating", "setting": "Rattus norvegicus [5]", "result": 2}
    ]},
    {"molecule": "Cc1ncc2cc(-c3ccccc3Cl)c(N)nc2n1", "values": [
      {"measurement": "Decrease", "setting": "Rattus norvegicus [22]", "result": 16, "unit": "%"},
      {"measurement": "Activity rating", "setting": "Rattus norvegicus [3]", "result": 1},
      {"measurement": "Activity rating", "setting": "Rattus norvegicus [4]", "result": 1},
      {"measurement": "Activity rating", "setting": "Rattus norvegicus [5]", "result": 0}
    ]},
    {"molecule": "Nc1nc2ncncc2cc1-c1ccccc1Cl", "values": [
      {"measurement": "Activity rating", "setting": "Rattus norvegicus [3]", "result": 0},
      {"measurement": "Activity rating", "setting": "Rattus norvegicus [23]", "result": 0},
      {"measurement": "Activity rating", "setting": "Rattus norvegicus [5]", "result": 0}
    ]},
    {"molecule": "Nc1ncc2cc(-c3c(Cl)cccc3Cl)c(N)nc2n1", "values": [
      {"measurement": "Decrease", "setting": "Rattus norvegicus [1]", "result": 18, "unit": "%"},
      {"measurement": "Activity rating", "setting": "Rattus norvegicus [13]", "result": 0},
      {"measurement": "Activity rating", "setting": "Rattus norvegicus [3]", "result": 1},
      {"measurement": "Activity rating", "setting": "Rattus norvegicus [4]", "result": 2},
      {"measurement": "Activity rating", "setting": "Rattus norvegicus [17]", "result": 0},
      {"measurement": "Activity rating", "setting": "Rattus norvegicus [5]", "result": 0},
      {"measurement": "Activity rating", "setting": "Rattus norvegicus [24]", "result": 1}
    ]}
  ]
}
